# Bioassay records (PubChem BioAssay)
# Runt-CBFb FRET: inhibitors of human RUNX1 Runt domain binding to CBFb; inhibition, % at 20 µM; Cerulean-Runt/Venus-CBFb FRET ratio 530/480, 1 h; hit rate 0.46% among 220,000; AID 1496;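 active means inhibition over about 50% at 20 µM in the single-dose screen, limit read from the data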;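 further: 0% = DMSO wells and 100% = excess unlabeled CBFb competitor control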
# Target sequence (Q01196 whole entry, looked up, the tested form may be a part): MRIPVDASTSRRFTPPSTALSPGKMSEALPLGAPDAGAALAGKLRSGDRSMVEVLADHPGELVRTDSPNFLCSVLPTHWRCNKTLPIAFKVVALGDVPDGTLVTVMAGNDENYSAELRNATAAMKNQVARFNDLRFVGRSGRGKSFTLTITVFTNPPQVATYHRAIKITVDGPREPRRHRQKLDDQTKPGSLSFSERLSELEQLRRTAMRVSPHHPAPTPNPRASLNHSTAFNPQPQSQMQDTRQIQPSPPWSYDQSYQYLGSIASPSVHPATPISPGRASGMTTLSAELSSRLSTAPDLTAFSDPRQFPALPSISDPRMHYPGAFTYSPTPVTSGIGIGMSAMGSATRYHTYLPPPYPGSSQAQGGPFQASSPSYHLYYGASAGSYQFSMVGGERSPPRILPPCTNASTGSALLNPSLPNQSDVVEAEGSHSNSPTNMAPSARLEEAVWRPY
# Target sequence (Q13951 whole entry, looked up, the tested form may be a part): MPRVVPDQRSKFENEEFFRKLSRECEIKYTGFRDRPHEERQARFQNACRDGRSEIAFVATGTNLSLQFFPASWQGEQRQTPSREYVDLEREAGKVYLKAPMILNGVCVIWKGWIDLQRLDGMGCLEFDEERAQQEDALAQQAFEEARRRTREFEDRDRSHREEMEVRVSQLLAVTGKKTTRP
#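 Reagent – Venus-CBFb binding partner, 100 nM · Assay system – Cerulean-tagged RUNX1 Runt domain (FRET donor) fusion protein · Input – 100 nM per protein · Incubation – two 1 h room-temperature incubations shielded from light · Measured by – FRET fluorescence · Medium – Tris buffer pH 7.5 with salts and BSA · Benchmarks – unlabeled CBFb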
# RanGTP-Impb inh: inhibitors of RanGTP-importin-beta interaction, primary screen, biochemical, FRET, CFP-Ran, YFP-importin-beta, homogeneous; cell-free CFP-Ran/YFP-importin-beta FRET ratio; inhibition, % (test concentration not listed); hit rate 1.1% among 300,000; AID 2216;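 active means more than half of the replicate wells show a fall in the fluorescence ratio signal beyond about 16%, limit read from the data, passing the limit was not always enough; inconclusive means exactly half of the replicate wells pass the set limit; inactive means fewer than half of replicates pass the limit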;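 further: 0% = DMSO wells and 100% = Ran loaded with GDP instead of GTP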
# FAS TE block: inhibitors of human fatty acid synthase thioesterase domain. AID 602261. hit rate 0.67% among 360,000. recombinant FAS-TE, OMFH fluorogenic substrate, fluorescence endpoint. inhibition, % at 15 µM;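 active means compounds whose normalised, plate-corrected inhibition of enzyme fluorescence in the single-dose primary screen is 50% or more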;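 further: 0% = DMSO with enzyme and 100% = substrate without enzyme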
# m-calpain inh: calpain II (pig) inhibition; purified calpain II, fluorogenic peptide substrate, 30 min; inhibition, % at 16 µM; hit rate 0.37% among 220,000;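 active means inhibition above about 50%, limit read from the data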
# Runt-SMMHC FRET: Runt domain-CBFb-SMMHC interaction inhibition; Q01196+Q13951; Cerulean-Runt/Venus-CBFb-SMMHC FRET ratio 530/480, 1 h; inhibition, % at 20 µM; hit rate 0.74% among 220,000; AID 1434;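 active means mean inhibition across duplicate retests at 20 µM reaching about 50%, limit read from the data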;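 further: 0% = DMSO wells and 100% = wells with excess untagged CBFb-SMMHC; inhibitors lower the FRET ratio by blocking Runt binding to CBFb-SMMHC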
# YIC FRET counter: counter-screen YIC FRET for RanGTP-importin-beta inhibitors; shares compounds with RanGTP-Impb inh; IC50, µM; hit rate 40% among 1,000; Purified YIC probe, intramolecular FRET ratio YFP/CFP;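 active means fitted half-maximal inhibitory concentration no more than tenfold above the top dose tested; inconclusive means flat fit with 30 to 70% activity, or poor fit; inactive means half-maximal concentration beyond tenfold above the top dose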
# FAS-TE inh conf: FAS thioesterase (human) inhibition, confirmation; shares compounds with FAS TE block; recombinant FAS-TE, OMFH fluorogenic substrate, fluorescence; inhibition, % at 15 µM; hit rate 45% among 2,300;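 active means compounds inhibiting the enzyme by at least 50% at 15 µM in any one of the replicates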;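 further: 0% = enzyme with DMSO only and 100% = wells lacking enzyme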
# * = called active by the depositor; ? = inconclusive; . = no result shown. This is a sample that favours compounds with a hit; in the whole collection about 2.1% have one here.
SMILES,Runt-CBFb FRET,RanGTP-Impb inh,FAS TE block,m-calpain inh,Runt-SMMHC FRET,FAS-TE inh conf,others
CCn1c(SCC(=O)N(Cc2ccccc2)C2CCS(=O)(=O)C2)nc2ccccc2c1=O (stereo unspecified),-2,20*,-2,26,0,.,YIC FRET counter=>50
COc1ccc(NC(=O)N(O)C2(C#N)CCCCC2)cc1,.,.,-4,.,.,.,
CN(C(=O)c1ccc(NC(=O)Cc2cccc(NC(=O)C3CCCN(S(=O)(=O)c4cccc([N+](=O)[O-])c4)C3)c2)cc1)C1CC1 (stereo unspecified),.,.,28,.,.,.,
O=C1N=C(N2C=CC(=C3C=CNC=C3)C=C2)/C(=C/N=NC(=O)c2ccccc2O)S1,.,-7,-8,.,.,.,
COc1ccc(N(C(C)=O)c2nc(C)cc(C)c2C#N)c(OC)c1,0,1,-9,18,2,.,
O=C(COC(=O)c1ccc2ccccc2c1)NCCCc1ccccc1,-2,17*,4,-8,1,.,YIC FRET counter=>50
COCCNC(=O)c1cnn2c(C(F)F)cc(-c3ccc(C)cc3)nc12,46,18*,-2,-219,92,.,YIC FRET counter=42*
C/C(=C/CCC(C)[C@H]1CC[C@@]2(C)C3=C(CC[C@]12C)[C@@]1(C)CCC(=O)C(C)(C)[C@@H]1CC3)C(=O)O (stereo partly specified),-33,1,74*,17,-28,3,
Cc1nc2nc(CCNS(=O)(=O)c3ccc(Cl)cc3)cn2nc1C,.,18*,-4,.,.,.,YIC FRET counter=32*
COc1cccc(NC(=O)c2cc([N+](=O)[O-])ccc2NC(=O)CNCC2CCCO2)c1 (stereo unspecified),1,6,52*,30,-1,57*,
Cc1cc(NC(=O)c2ccc(Cl)cc2)c(C)cc1O,2,2,1,3,0,.,
CC(=O)Nc1cccc(C(=O)N/N=C/c2ccc(F)cc2)c1,-2,22*,-8,14,0,.,YIC FRET counter=>50
CN1C(=S)SC(N2OC3C(=O)N(c4ccccc4)C(=O)C3C2c2ccc(Cl)cc2)C1(C)C (stereo unspecified),-2,-4,69*,-68,-1,35,
Nc1nc(CSc2nnnn2-c2ccc(Cl)cc2)nc(N2CCOCC2)n1,-4,20*,-6,13,-4,.,YIC FRET counter=>50
Nc1cc(-c2ccc(OC(F)(F)F)cc2)nn1-c1ccc(Cl)c(Cl)c1,1,0,58*,12,1,25,
N#Cc1ccccc1COC(=O)c1cccc(S(=O)(=O)N2CCCC2)c1,.,.,18,.,.,.,
CC1CC1c1ccc(/C=C(\C#N)C(=O)Nc2ccccc2Cl)o1 (stereo unspecified),-5,36*,28,32,-1,.,YIC FRET counter=52*
C=CCn1c(O)c(N=NC(=S)Nc2ccccc2F)c2cc(S(=O)(=O)N3CCOCC3)ccc21,0,18*,59*,-148,-7,16,YIC FRET counter=>50
COc1ccc(/C=N/NC(=O)c2cccc(NC(=O)c3ccccc3Cl)c2)c(OC)c1,.,7,2,-92,3,.,
CCOC(=O)c1c(NC(=O)Cc2ccccc2)sc2c1CCN(CC)C2,.,55*,-4,.,.,.,YIC FRET counter=>50
Cc1ccc(C2C(C#N)=C(N)N(c3cccnc3)C3=C2C(=O)CCC3)c(C)c1 (stereo unspecified),4,30*,-7,-12,-1,.,YIC FRET counter=>50
CC(NC(=O)/C(C#N)=C/c1ccc(N2CCOCC2)cc1)c1ccccc1 (stereo unspecified),.,31*,-9,.,.,.,YIC FRET counter=11*
Cc1cccc(NC(=O)CSc2nc3ccccc3c(=O)n2CC2CCCO2)c1 (stereo unspecified),.,.,13,.,.,.,
COc1ccc(-c2c(N)nnc3c2[nH]c2ccccc23)cc1OC,0,27*,-2,-252,4,.,YIC FRET counter=>50
CCCN(CC(=O)Nc1ccc(F)c(F)c1F)C(=O)c1cc([N+](=O)[O-])ccc1N1CCOCC1,.,-2,54*,.,.,52*,
SMILES,Runt-CBFb FRET,RanGTP-Impb inh,FAS TE block,m-calpain inh,Runt-SMMHC FRET,FAS-TE inh conf,others
Cc1cc(Cl)ccc1NS(=O)(=O)c1c(C)[nH]c(=O)[nH]c1=O,.,8,-1,.,.,.,
COc1ccccc1N1CCN(C(=O)/C=C/c2ccc(C)cc2)CC1,-4,20*,0,7,-3,.,YIC FRET counter=>50
Cc1ccc(CC(C)(O)CC(C)(O)Cc2ccc(C)cc2)cc1 (stereo unspecified),.,.,11,.,.,.,
Cc1oc2cc(O)ccc2c(=O)c1-c1nncn1-c1ccccc1,32,37*,-19,-329,93*,.,YIC FRET counter=14*
Cc1cc(C)cc(Oc2cc(NC(=O)c3cn(C)nc3C)cc([N+](=O)[O-])c2)c1,0,-1,10,-49,0,.,
Fc1nc(F)c(F)c(NCCCNc2c(F)c(F)nc(F)c2F)c1F,-2,-5,55*,-5,-1,57*,
CC(CC(F)(F)F)N1CCC(n2nccc2NC(=O)CCOc2ccccc2)CC1 (stereo unspecified),.,27*,1,.,.,.,YIC FRET counter=>50
CCCCCCCNC(=O)C1(CC2CC(c3ccc(Cl)cc3)=NO2)CCNCC1 (stereo unspecified),.,0,18,.,.,.,
C[C@H]1CN([C@@H](C)CO)C(=O)Cc2cc(NC(=O)CCC(F)(F)F)ccc2O[C@H]1CN(C)CC1CC1,.,.,-12,.,.,.,
CCOC(=O)c1c(C)n(C)c2cc(OCCN(CC)CC)ccc12,-1,-1,-9,9,-1,.,
Oc1nc(Nc2ccc(F)cc2)sc1/C=C1\C=Nc2ccccc21,-5,19*,1,-18,-3,.,YIC FRET counter=>50
COCCNc1cc(C)nc2cc(-c3ccc(C)cc3)nn12,3,19*,2,-97,25,.,YIC FRET counter=3.8*
CCOC(=O)c1c(NC(=O)C2CC2)sc(C)c1CC,-2,0,14,3,-8,.,
O=C(CSCc1ccccc1)N1CCN(S(=O)(=O)c2cccc(F)c2)CC1,.,0,5,.,.,.,
O=C(COC(=O)c1cc([N+](=O)[O-])ccc1N1CCCC1)Nc1ccccc1OC(F)F,.,.,56*,.,.,43*,
CC(=O)c1sc2nc(C)c3c(c2c1N)CCCC3,44,31*,1,-90,90*,.,YIC FRET counter=14*
CCCN(C)C1CN(Cc2cn(Cc3cccc(C(F)(F)F)c3)nn2)S(=O)(=O)C1 (stereo unspecified),.,.,-8,.,.,.,
COc1ccc(-c2ccc(CCC(=O)O)n2NC(=O)c2cccs2)cc1,19,1,-12,-17,42,.,
Cc1ccc(S(=O)(=O)N(C(=O)c2ccncc2)c2ccc3oc4c(c3c2)CCCC4)cc1[N+](=O)[O-],-2,-1,54*,-14,-5,23,
Nc1c(C2CCCCC2)c(=O)on1C(=O)c1ccccc1,.,.,3,.,.,.,
